Measured values from ChEMBL document CHEMBL4715919 (Bioorg Med Chem, 2021).
pIC50: −log10 of the molar value.

Columns and labels:
[1] = target: T1, Sodium/glucose cotransporter 2 (Homo sapiens, UniProt P31639); experiment: Inhibition of human SGLT2 expressed in COS7 cells assessed as reduction in [14C]-AMG uptake; format: cell-based
T1 sequence (P31639 whole entry): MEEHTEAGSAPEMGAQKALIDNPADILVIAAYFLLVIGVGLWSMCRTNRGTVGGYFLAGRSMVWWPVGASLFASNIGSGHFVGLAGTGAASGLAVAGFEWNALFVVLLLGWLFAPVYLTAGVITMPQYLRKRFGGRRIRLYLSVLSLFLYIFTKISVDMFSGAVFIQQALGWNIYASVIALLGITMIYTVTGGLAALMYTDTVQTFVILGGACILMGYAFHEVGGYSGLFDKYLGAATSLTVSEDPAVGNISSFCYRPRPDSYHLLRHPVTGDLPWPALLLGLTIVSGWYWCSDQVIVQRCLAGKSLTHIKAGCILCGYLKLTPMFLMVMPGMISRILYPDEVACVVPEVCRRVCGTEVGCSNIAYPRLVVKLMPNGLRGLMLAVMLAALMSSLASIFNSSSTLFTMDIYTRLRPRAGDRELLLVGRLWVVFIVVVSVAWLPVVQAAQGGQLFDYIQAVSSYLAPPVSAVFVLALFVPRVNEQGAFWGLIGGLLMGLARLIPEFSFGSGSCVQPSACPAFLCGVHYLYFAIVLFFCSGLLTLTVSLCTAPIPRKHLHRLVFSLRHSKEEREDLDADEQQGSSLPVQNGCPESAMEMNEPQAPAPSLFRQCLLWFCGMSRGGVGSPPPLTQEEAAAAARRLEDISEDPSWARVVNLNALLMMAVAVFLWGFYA
Procedure, shortened: (§1)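 Human SGLT2 expression plasmid transfected into COS-7 cells. Uptake of [¹⁴C]-α-methyl-D-glucopyranoside (AMG) measured with 0.3 mM AMG in uptake buffer. […] Mean ± SEM of at least three independent experiments.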

[2] = Intrinsic clearance in rat intestinal S9 fraction at 10 uM up to 60 min in presence of NADPH by LC-MS/MS analysis
[3] = AUC(0 to t) in rat at 3 mg/kg, po up to 360 mins by LC-MS/MS analysis; format: ADME, organism-based; parameters: route oral, dose 3 mg/kg, time <=360; details: in vivo
Procedure, shortened: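 Rats dosed once orally at 3 mg/kg (5 mL/kg) as a suspension in 0.5 w/v% methyl cellulose 400. Jugular vein blood drawn at 5, 10, 15, 30, 60, 120, 240 and 360 min. Plasma levels measured by LC-MS/MS. AUC taken to the last observation point. Mean ± SD.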

[4] = Apparent permeability of compound in human Caco-2 cells by LC-MS/MS analysis; format: ADME, cell-based
Procedure, shortened: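 Caco-2 cells seeded at 1.0 × 10⁵ cells/well on polycarbonate inserts (0.3 cm², 1 μm pores). After 60 min at 37 °C in 5% CO₂, buffer sampled from the opposite side. Compound measured by LC-MS/MS. Papp in 10^-6 cm/s.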

[5] = Oral bioavailability in rat assessed as ratio of AUC at 3 mg/kg up to 360 mins by LC-MS/MS analysis; format: ADME, organism-based; details: in vivo
Procedure, shortened: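 Rat oral dosing at 3 mg/kg in 0.5% methyl cellulose, with iv dosing at 1 mg/kg in 20% DMA/80% saline. Jugular blood sampled from 5 to 360 min, plasma quantified by LC-MS/MS. F is the ratio of oral AUC to iv AUC. For the ester prodrug, AUC of the parent glucoside after prodrug dosing is compared with iv parent.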

[6] = Intrinsic clearance in human liver microsomes at 30 uM up to 60 mins by LC-MS/MS analysis; format: ADME, Microsome; details: read-out: CLH
Procedure, shortened: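 Compound at 30 μM incubated at 37 °C with human liver microsomes (1 mg/mL protein) in 100 mmol/L phosphate pH 7.4 with 10 mM MgCl₂ and 1 mg/mL NADPH. Sampled at 0, 15, 30 and 60 min, quenched with ice-cold acetonitrile, centrifuged. Parent measured by LC-MS/MS. t1/2 and CLint derived from remaining compound.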

[7] = target: T1, Sodium/glucose cotransporter 2; experiment: Inhibition of human SGLT2 expressed in COS7 cells; format: cell-based; procedure, shortened: as §1

| Structure (SMILES) | pIC50 [1] | further results |
| --- | --- | --- |
| CCc1[nH]nc(O[C@@H]2O[C@H](CO)[C@@H](O)[C@H](O)[C@H]2O)c1Cc1ccc(SC)cc1 | 7.29 | microsomal CLint at 10 µM [2]: 4.8 µL/min/mg |
| CSc1ccc(Cc2c(O[C@@H]3O[C@H](CO)[C@@H](O)[C@H](O)[C@H]3O)n[nH]c2C(F)(F)F)cc1 | 7.79 | microsomal CLint at 10 µM [2]: 73.2 µL/min/mg |
| Cc1nn(C)c(O[C@@H]2O[C@H](CO)[C@@H](O)[C@H](O)[C@H]2O)c1Cc1ccc(OC(C)C)cc1 | < 6.00 | – |
| Cc1c(Cc2ccc(OC(C)C)cc2)c(O[C@@H]2O[C@H](CO)[C@@H](O)[C@H](O)[C@H]2O)nn1C | 6.96 | microsomal CLint at 30 µM [6]: 3.73 µL/min/mg |
| CCn1nc(O[C@@H]2O[C@H](CO)[C@@H](O)[C@H](O)[C@H]2O)c(Cc2ccc(OC(C)C)cc2)c1C | 7.36 | microsomal CLint at 30 µM [6]: 4.15 µL/min/mg |
| CCCn1nc(O[C@@H]2O[C@H](CO)[C@@H](O)[C@H](O)[C@H]2O)c(Cc2ccc(OC(C)C)cc2)c1C | 7.18 | microsomal CLint at 30 µM [6]: 6.75 µL/min/mg |
| CSc1ccc(Cc2c(O[C@@H]3O[C@H](CO)[C@@H](O)[C@H](O)[C@H]3O)n[nH]c2C(C)C)cc1 | 6.81 | microsomal CLint at 10 µM [2]: 4.6 µL/min/mg |
| CSc1ccc(Cc2c(C(F)(F)F)n[nH]c2O)cc1 | – | pIC50 [7]: < 3.00 |
| CCOC(=O)OC[C@H]1O[C@@H](Oc2nn(C(C)C)c(C)c2Cc2ccc(OC(C)C)cc2)[C@H](O)[C@@H](O)[C@@H]1O [REMOGLIFLOZIN ETABONATE] | 5.60 | Papp [4]: 4.29 ×10⁻⁶ cm/s; microsomal CLint at 10 µM [2]: 3.4 µL/min/mg; bioavailability [5]: 5.79% |
| Cc1c(Cc2ccc(OC(C)C)cc2)c(O[C@@H]2O[C@H](CO)[C@@H](O)[C@H](O)[C@H]2O)nn1C(C)C [REMOGLIFLOZIN] | 7.74 | AUC(0-t) at 6 h [3]: 27.9 ng·h/mL; Papp [4]: 3.16 ×10⁻⁶ cm/s; microsomal CLint at 10 µM [2]: 3.9 µL/min/mg; bioavailability [5]: 3.23%; microsomal CLint at 30 µM [6]: 0.85 µL/min/mg |

More lines, main results first:

| pIC50 [1] | Structure (SMILES) | further results |
| --- | --- | --- |
| 7.91 | Cc1ccc(Cc2c(O[C@@H]3O[C@H](CO)[C@@H](O)[C@H](O)[C@H]3O)n[nH]c2C)cc1 | – |
| 8.06 | CCCc1ccc(Cc2c(O[C@@H]3O[C@H](CO)[C@@H](O)[C@H](O)[C@H]3O)n[nH]c2C)cc1 | – |
| 8.31 | CSc1ccc(Cc2c(O[C@@H]3O[C@H](CO)[C@@H](O)[C@H](O)[C@H]3O)n[nH]c2C)cc1 | microsomal CLint at 10 µM [2]: 3.2 µL/min/mg |
| 7.81 | CCCOc1ccc(Cc2c(O[C@@H]3O[C@H](CO)[C@@H](O)[C@H](O)[C@H]3O)n[nH]c2C)cc1 | – |
| 7.97 | CCOc1ccc(Cc2c(O[C@@H]3O[C@H](CO)[C@@H](O)[C@H](O)[C@H]3O)n[nH]c2C)cc1 | – |
| 7.91 | COc1ccc(Cc2c(O[C@@H]3O[C@H](CO)[C@@H](O)[C@H](O)[C@H]3O)n[nH]c2C)cc1 | – |
| 8.41 | CCc1ccc(Cc2c(O[C@@H]3O[C@H](CO)[C@@H](O)[C@H](O)[C@H]3O)n[nH]c2C)cc1 | – |
| 8.00 | Cc1[nH]nc(O[C@@H]2O[C@H](CO)[C@@H](O)[C@H](O)[C@H]2O)c1Cc1ccc(OC(C)C)cc1 | AUC(0-t) at 6 h [3]: 6.42 ng·h/mL; Papp [4]: 1.02 ×10⁻⁶ cm/s; microsomal CLint at 10 µM [2]: 4.1 µL/min/mg; bioavailability [5]: 0.43%; microsomal CLint at 30 µM [6]: 1.44 µL/min/mg |
| 7.79 | Cc1[nH]nc(O[C@@H]2O[C@H](CO)[C@@H](O)[C@H](O)[C@H]2O)c1Cc1ccc(C(C)C)cc1 | – |
| 6.04 | Cc1ccccc1Cc1c(O[C@@H]2O[C@H](CO)[C@@H](O)[C@H](O)[C@H]2O)n[nH]c1C | – |
| 6.12 | Cc1cccc(Cc2c(O[C@@H]3O[C@H](CO)[C@@H](O)[C@H](O)[C@H]3O)n[nH]c2C)c1 | – |
| 7.07 | OC[C@H]1O[C@@H](Oc2n[nH]c3cccc(CCc4ccccc4)c23)[C@H](O)[C@@H](O)[C@@H]1O | – |
| 5.28 | Cc1[nH]nc(O[C@@H]2O[C@H](CO)[C@@H](O)[C@H](O)[C@H]2O)c1CCc1ccccc1 | – |
| 5.40 | Cc1[nH]nc(O[C@@H]2O[C@H](CO)[C@@H](O)[C@H](O)[C@H]2O)c1CCCc1ccccc1 | – |
| 6.74 | Cc1[nH]nc(O[C@@H]2O[C@H](CO)[C@@H](O)[C@H](O)[C@H]2O)c1Cc1ccccc1 | – |
